Data: ChEMBL document CHEMBL1143872, “Design, synthesis, and preliminary evaluation of 4-(6-(3-nitroguanidino)hexanamido)pyrrolidine derivatives as potential iNOS inhibitors” (Bioorg Med Chem, 2008)

target: T1, Nitric oxide synthase, inducible (Mus musculus, UniProt P29477); assay: Inhibition of inducible NOS mediated nitric oxide production in LPS-activated Kunming mouse macrophages
T1 sequence (P29477 whole entry): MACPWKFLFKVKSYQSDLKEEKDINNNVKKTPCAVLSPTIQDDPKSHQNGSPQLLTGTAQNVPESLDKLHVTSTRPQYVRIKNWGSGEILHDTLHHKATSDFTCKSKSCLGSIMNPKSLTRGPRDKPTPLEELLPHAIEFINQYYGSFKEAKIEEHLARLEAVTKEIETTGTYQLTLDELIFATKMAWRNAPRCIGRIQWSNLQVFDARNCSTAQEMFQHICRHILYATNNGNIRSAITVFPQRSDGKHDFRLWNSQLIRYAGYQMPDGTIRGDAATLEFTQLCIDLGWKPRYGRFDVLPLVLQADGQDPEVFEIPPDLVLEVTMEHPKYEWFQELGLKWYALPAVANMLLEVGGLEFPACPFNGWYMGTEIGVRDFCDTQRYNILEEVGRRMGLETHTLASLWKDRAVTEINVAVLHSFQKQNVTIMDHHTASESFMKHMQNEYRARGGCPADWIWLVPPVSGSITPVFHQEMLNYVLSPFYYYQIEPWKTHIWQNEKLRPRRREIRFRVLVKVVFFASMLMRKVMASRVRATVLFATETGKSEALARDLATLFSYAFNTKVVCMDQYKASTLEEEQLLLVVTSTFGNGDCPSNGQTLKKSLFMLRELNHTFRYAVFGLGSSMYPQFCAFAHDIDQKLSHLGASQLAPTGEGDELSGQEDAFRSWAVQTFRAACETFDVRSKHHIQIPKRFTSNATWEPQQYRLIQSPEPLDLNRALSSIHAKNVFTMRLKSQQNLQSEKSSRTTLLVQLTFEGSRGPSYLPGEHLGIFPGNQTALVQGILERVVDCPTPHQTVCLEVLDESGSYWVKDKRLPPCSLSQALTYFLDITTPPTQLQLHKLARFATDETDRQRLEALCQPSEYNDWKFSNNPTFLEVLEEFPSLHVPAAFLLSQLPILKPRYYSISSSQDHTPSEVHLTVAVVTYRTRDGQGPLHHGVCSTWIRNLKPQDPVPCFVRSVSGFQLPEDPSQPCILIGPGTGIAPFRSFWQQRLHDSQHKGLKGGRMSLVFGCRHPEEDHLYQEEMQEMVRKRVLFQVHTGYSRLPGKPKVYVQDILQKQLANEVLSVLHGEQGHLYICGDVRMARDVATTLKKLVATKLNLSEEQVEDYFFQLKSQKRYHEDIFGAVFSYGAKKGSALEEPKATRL
Method in brief: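 Peritoneal exudate cells from female Kunming mice (18–22 g), elicited 2 d earlier by ip 3% starch (1 mL). Cells (10^6/well) precultured 4 h at 37 °C in DMEM with 5% FCS, then washed to keep the adherent macrophages (>95% by Giemsa). Stimulated with LPS 10 µg/mL plus graded compound for 20 h. Nitrite/nitrate measured after nitrate reductase conversion, read colorimetrically. Inhibition % calculated, IC50 read graphically. L-NNA positive control.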

In order of rising IC50:
1. N=C(NCCCCCC(=O)N[C@@H]1CN[C@H](C(=O)Nc2ccccc2)C1)N[N+](=O)[O-]  2.36 µM
2. Cc1ccc(NC(=O)[C@@H]2C[C@H](NC(=O)CCCCCNC(=N)N[N+](=O)[O-])CN2)cc1Cl  2.5 µM
3. N=C(NCCCCCC(=O)N[C@@H]1CN[C@H](C(=O)Nc2ccc(F)c(F)c2)C1)N[N+](=O)[O-]  2.68 µM
4. N=C(NCCCCCC(=O)N[C@@H]1CN[C@H](C(=O)NC2CCCCC2)C1)N[N+](=O)[O-]  7.37 µM
5. N=C(NCCCCCC(=O)N[C@@H]1CN[C@H](C(=O)Nc2cc(F)cc(F)c2)C1)N[N+](=O)[O-]  11.7 µM
6. N=C(NCCCCCC(=O)N[C@@H]1CN[C@H](C(=O)Nc2cccc(Cl)c2)C1)N[N+](=O)[O-]  13 µM
7. N=C(NCCCCCC(=O)N[C@@H]1CN[C@H](C(=O)Nc2ccccc2F)C1)N[N+](=O)[O-]  13.1 µM
8. N=C(NCCC[C@H](N)C(=O)O)N[N+](=O)[O-] [NITROARGININE]  14.7 µM
9. N=C(NCCCCCC(=O)N[C@@H]1CN[C@H](C(=O)Nc2ccc(Cl)cc2Cl)C1)N[N+](=O)[O-]  15.5 µM
10. N=C(NCCCCCC(=O)N[C@@H]1CN[C@H](C(=O)Nc2ccc([N+](=O)[O-])cc2)C1)N[N+](=O)[O-]  25 µM
11. COc1ccc(NC(=O)[C@@H]2C[C@H](NC(=O)CCCCCNC(=N)N[N+](=O)[O-])CN2)cc1  26.7 µM
12. N=C(NCCCCCC(=O)N[C@@H]1CN[C@H](C(=O)Nc2ccc(F)c(F)c2F)C1)N[N+](=O)[O-]  36.2 µM
13. N=C(NCCCCCC(=O)N[C@@H]1CN[C@H](C(=O)NCc2ccccc2)C1)N[N+](=O)[O-]  43.5 µM
14. N=C(NCCCCCC(=O)N[C@@H]1CN[C@H](C(=O)Nc2cccc([N+](=O)[O-])c2)C1)N[N+](=O)[O-]  46 µM
15. N=C(NCCCCCC(=O)N[C@@H]1CN[C@H](C(=O)Nc2ccc(Br)cc2)C1)N[N+](=O)[O-]  74.6 µM
16. N=C(NCCCCCC(=O)N[C@@H]1CN[C@H](C(=O)Nc2ccc(Cl)cc2)C1)N[N+](=O)[O-]  80 µM
17. N=C(NCCCCCC(=O)N[C@@H]1CN[C@H](C(=O)Nc2ccc(F)cc2)C1)N[N+](=O)[O-]  87 µM
18. N=C(NCCCCCC(=O)N[C@@H]1CN[C@H](C(=O)Nc2cc(Cl)cc(Cl)c2)C1)N[N+](=O)[O-]  87.3 µM
19. N=C(NCCCCCC(=O)N[C@@H]1CN[C@H](C(=O)Nc2cc(Cl)ccc2Cl)C1)N[N+](=O)[O-]  105 µM
20. N=C(NCCCCCC(=O)N[C@@H]1CN[C@H](C(=O)Nc2ccccc2Cl)C1)N[N+](=O)[O-]  108 µM
21. Cc1ccccc1NC(=O)[C@@H]1C[C@H](NC(=O)CCCCCNC(=N)N[N+](=O)[O-])CN1  119 µM
22. Cc1cccc(NC(=O)[C@@H]2C[C@H](NC(=O)CCCCCNC(=N)N[N+](=O)[O-])CN2)c1  120 µM
23. Cc1ccc(NC(=O)[C@@H]2C[C@H](NC(=O)CCCCCNC(=N)N[N+](=O)[O-])CN2)c(C)c1  120 µM
24. Cc1ccc(NC(=O)[C@@H]2C[C@H](NC(=O)CCCCCNC(=N)N[N+](=O)[O-])CN2)cc1  123 µM
25. N=C(NCCCCCC(=O)N[C@@H]1CN[C@H](C(=O)Nc2ccc(F)cc2F)C1)N[N+](=O)[O-]  139 µM
26. CCOc1ccc(NC(=O)[C@@H]2C[C@H](NC(=O)CCCCCNC(=N)N[N+](=O)[O-])CN2)cc1  162 µM
